TRPC6 act: mouse TRPC6 channel activation. HEK293-TRPC6 membrane potential dye fluorescence; stronger effect = higher value. B-score at 10 µM. actives 0.13% (n = 310,000);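 active = B-score of the integrated fluorescence ratio above library mean plus 3 SD, and starting fluorescence ratio within library mean plus 5 SD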;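 note: higher score means more depolarization so channel activation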
Target sequence (Q61143 whole entry, looked up): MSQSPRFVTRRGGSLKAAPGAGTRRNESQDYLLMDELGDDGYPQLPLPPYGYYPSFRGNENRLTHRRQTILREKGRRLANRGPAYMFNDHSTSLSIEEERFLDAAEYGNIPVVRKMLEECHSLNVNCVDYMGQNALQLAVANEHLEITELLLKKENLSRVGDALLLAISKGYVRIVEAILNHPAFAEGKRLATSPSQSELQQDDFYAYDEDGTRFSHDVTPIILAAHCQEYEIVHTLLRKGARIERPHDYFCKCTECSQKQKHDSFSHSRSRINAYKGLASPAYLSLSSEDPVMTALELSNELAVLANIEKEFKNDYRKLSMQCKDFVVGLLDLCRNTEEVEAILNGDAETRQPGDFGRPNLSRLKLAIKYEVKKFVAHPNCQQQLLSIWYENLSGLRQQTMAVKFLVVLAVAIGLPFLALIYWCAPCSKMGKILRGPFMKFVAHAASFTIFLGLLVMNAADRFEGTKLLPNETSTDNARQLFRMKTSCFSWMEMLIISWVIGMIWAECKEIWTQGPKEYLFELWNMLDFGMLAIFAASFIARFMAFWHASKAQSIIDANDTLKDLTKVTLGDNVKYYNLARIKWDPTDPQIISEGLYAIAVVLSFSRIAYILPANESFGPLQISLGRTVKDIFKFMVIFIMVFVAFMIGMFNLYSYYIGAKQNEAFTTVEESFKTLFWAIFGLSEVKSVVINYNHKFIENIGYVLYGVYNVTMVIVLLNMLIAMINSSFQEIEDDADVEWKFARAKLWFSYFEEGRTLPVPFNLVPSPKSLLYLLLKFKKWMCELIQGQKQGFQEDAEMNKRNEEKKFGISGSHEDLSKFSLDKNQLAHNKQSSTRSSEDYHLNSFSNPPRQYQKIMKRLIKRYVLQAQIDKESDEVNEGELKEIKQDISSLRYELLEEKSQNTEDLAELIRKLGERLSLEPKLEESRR
TRPC6 inhibitor: blocks the mouse TRPC6 cation channel; B-score at 10 µM; Q61143; actives 1.1% (n = 310,000); HEK293-TRPC6, membrane potential dye, ACh-evoked depolarization; stronger effect = lower value;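 active = B-score under library mean minus 3 SD, initial fluorescence not abnormally high, positive integrated signal ratio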;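 note: B-score derived from integrated fluorescence ratio over the kinetic read; more negative B-score means stronger inhibition of depolarization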
TRPC4 block: inhibitors of mouse TRPC4 channel; HEK293 TRPC4beta/mu-opioid, DAMGO-evoked Fluo4 calcium flux; stronger effect = lower value; B-score at 10 µM; actives 0.39% (n = 300,000);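 active = B-score over 3 SD under the library average, no early fluorescence shift, positive overall ratio signal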
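System: stable TRPC4beta/mu-opioid receptor HEK293 cells; Dosing: single-point compound dosing; Measured by: Fluo4 Ca2+ flux fluorescence; Read-out basis: per-well B score of integrated baseline-normalized Fluo4 ratio.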
TRPC4 PAM: allosterically enhances the mouse TRPC4 cation channel | HEK293 TRPC4beta/mu-opioid, DAMGO EC20, Fluo-4 Ca2+ flux; stronger effect = higher value | B-score at 10 µM | Q9QUQ5 | AID 2227 | actives 0.42% (n = 310,000);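 active = B-score of calcium response area above 5 SD of library B-scores, with initial fluorescence ratio within 5 SD of library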;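 note: B-score of integrated fluorescence ratio over time as area under calcium response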
TRPC4 act: opens the mouse TRPC4 cation channel | HEK293 TRPC4beta/mu-opioid, Fluo4 calcium fluorescence; stronger effect = higher value | B-score at 10 µM | actives 0.49% (n = 310,000);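 active = B-score above 5 SD of library B-scores, and initial fluorescence ratio not above library mean plus 5 SD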;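 note: positive B-score marks a calcium rise read as TRPC4 activation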
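Assay system: HEK293 cells stably co-expressing mouse TRPC4beta and mu-opioid receptor / Timing: Fluo4 dye loading 45 min at room temperature, 110 s recording / Signal: Fluo4 calcium-sensitive dye fluorescence, kinetic, 1 Hz baseline / Read-out: integrated baseline-normalised fluorescence ratio, converted to per-well B score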
TRPC4 spec 2: mouse TRPC4 off-target activity of TRPC6 inhibitors, second screen. shares compounds with TRPC6 inhibitor. HEK293 TRPC4/MOR, membrane potential dye fluorescence; channel activated by saturating DAMGO dose. actives 42% (n = 920). inhibition, % at 10 µM;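 active = compounds whose fluorescence signal differed from control wells by over 3 SD, either direction, in both duplicate plates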
TRPC4 spec: selectivity of TRPC6 inhibitors: effect on mouse TRPC4; HEK293 TRPC4/mu-opioid, membrane potential fluorescence; shares compounds with TRPC6 inhibitor; activity change, negative = inhibition, % at 10 µM; actives 61% (n = 920);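 active = rise or fall in signal beyond 3 SD of buffer-only wells in both replicate plates, either sign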;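 note: integrated kinetic ratio of fluorescence range over baseline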
HEK293 MPD ctr 2-1: parental HEK293 nonspecific activity of TRPC6 inhibitors, second screen. shares compounds with TRPC6 inhibitor. parental HEK293 membrane potential dye fluorescence; maximal acetylcholine challenge after compound addition. signal change vs control, % at 10 µM. actives 31% (n = 920). AID 2779;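 active = membrane potential signal moving either way by over 3 SD of the maximum-effect control, in both duplicate plates, meaning non-specific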
HEK293 MPD ctr-1: counter-screen for TRPC6 inhibitors: effect in parental HEK293 cells | shares compounds with TRPC6 inhibitor | parental HEK293 membrane potential dye fluorescence | membrane potential signal change, % at 10 µM | actives 60% (n = 920) | AID 2780;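 active = membrane potential signal shifting up or down by more than 3 SD of buffer-only wells, on both duplicate plates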
HEK293 MPD ctr-2: counter-screen for TRPC6 modulators: effect in parental HEK293 cells | membrane potential dye fluorescence | AID 488924 | actives 51% (n = 2,400) | shares compounds with TRPC6 inhibitor | membrane potential signal change, % at 10 µM;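 active = membrane potential signal moves up or down beyond 5 SD from buffer-only wells, on both duplicate plates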
HEK293 MPD ctr 2-2: second counter-screen for TRPC6 modulators: effect in parental HEK293 cells; shares compounds with TRPC6 inhibitor; membrane potential dye fluorescence; after compound, maximal acetylcholine stimulation; inhibition, % at 10 µM; actives 14% (n = 2,400); AID 488926;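 active = membrane potential signal drops by more than 5 SD from the mean control signal, in both duplicate plates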;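 note: plate controls were acetylcholine ECmax control wells for no effect and buffer only wells for full effect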
TRPC4 ctr mod: selectivity of TRPC6 modulators against mouse TRPC4 | percent change from control (negative = decrease, positive = increase), % at 10 µM | shares compounds with TRPC6 inhibitor | AID 488927 | actives 69% (n = 2,400) | HEK293 TRPC4/mu-opioid, membrane potential fluorescence;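 active = membrane potential signal moved up or down beyond 5 SD of buffer control wells, in both duplicate plates, actives on both sides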;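 note: plate controls were assay buffer wells for no effect and DAMGO maximal-effect wells for full effect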
TRPC4 ctr inh 2: mouse TRPC4 off-target activity of TRPC6 modulators, second screen | shares compounds with TRPC6 inhibitor | HEK293 TRPC4/mu-opioid, membrane potential dye fluorescence; stimulated with maximal-effect DAMGO | inhibition, % at 10 µM | actives 55% (n = 2,400) | AID 488928;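 active = drop in membrane potential signal beyond 5 SD of the control wells in both duplicate plates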;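 note: TRPC4 counter screen for TRPC6 hits run under conditions tuned for TRPC6 not TRPC4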
TRPC6 block conf: mouse TRPC6 inhibitor confirmation; shares compounds with TRPC6 inhibitor; HEK293-TRPC6, membrane potential dye, ACh-evoked depolarization; inhibition, % at 10 µM; actives 43% (n = 3,300); AID 488960;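 active = fluorescence ratio falls more than 5 SD below the full-stimulation control mean, in both duplicate runs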;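 note: integrated fluorescence ratio of peak minus minimum over baseline after agonist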
TRPC6 act conf: mouse TRPC6 activator confirmation; AID 488961; shares compounds with TRPC6 inhibitor; activation, % at 10 µM; HEK293-TRPC6 membrane potential dye fluorescence, FDSS; actives 11% (n = 2,800);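 active = ratio signal rise beyond 5 SD above unstimulated control wells' mean, seen in both duplicate runs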;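 note: plate controls were buffer EC0 wells for no effect and acetylcholine ECmax response for full effect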
* marks the source's active call; other numbers are inactive results; i = inactive; x = no result given; + = active, no number. Only some compounds are listed: those with a hit (about 2.3% of all), similar ones and a draw of the others.

SMILES	TRPC6 act	TRPC6 inhibitor	TRPC4 block	TRPC4 PAM	TRPC4 act	HEK293 MPD ctr-2	HEK293 MPD ctr 2-2	TRPC4 ctr mod	TRPC4 ctr inh 2	TRPC6 block conf	TRPC6 act conf	others
O=C(O)C1C2C=CC(C2)C1C(=O)Nc1ccc2c(c1)OCCO2 (stereo not given)	i	i	i	i	i	x	x	x	x	x	x
Cc1[nH]n(-c2ccccc2)c(=O)c1/C=N/NC(=O)c1ccccc1F	i	i	i	i	i	x	x	x	x	x	x
CN(C)c1cccc(C(=O)OCC(=O)NC2CCCC2)c1	i	i	i	i	i	x	x	x	x	x	x
CC(=O)Nc1ccc(N/C(N)=N/c2nc(C)cc(C)n2)cc1	i	i	i	i	i	x	x	x	x	x	x
CC(=O)N1c2ccc(S(=O)(=O)N3CCCC(C(=O)Nc4ccc(F)cc4)C3)cc2CC1C (stereo not given)	i	-5.1*	i	i	i	i	i	i	i	i	i
O=C(CNc1ccc(Oc2ccccc2)cc1)N1CCOCC1	i	-5.7*	i	i	i	i	i	i	i	i	i
C[C@]12CCC[C@H](O1)c1c(cc3c(c1O)C(=O)c1c(O)cc(O)cc1C3=O)O2	13*	i	i	i	i	274%*	i	58%*	i	i	91%*
Cc1cc(Cl)ccc1C(=O)C1CCCN(C(=O)c2cscn2)C1 (stereo not given)	i	i	i	i	i	x	x	x	x	x	x
CC(C)(C)c1ccc(Cn2c(=N)n(CC(O)c3ccco3)c3ccccc32)cc1 (stereo not given)	i	-7.3*	i	i	i	x	x	x	x	67%*	i	TRPC4 spec 2=37%*;TRPC4 spec=11%*;HEK293 MPD ctr 2-1=i;HEK293 MPD ctr-1=8.7%*
Cc1nc(-n2nnc3ccccc32)c2c3c(sc2n1)CCCC3	i	i	i	i	i	x	x	x	x	x	x
CCCCN(C)CCCNC(=O)c1cn(C)c2ccc(S(=O)(=O)N(C)C3CCCCC3)cc2c1=O	i	i	i	i	i	x	x	x	x	x	x
CCOC(=O)c1nnn2c1nc(N1CCN(C)CC1)c1ccccc12	i	-8.4*	i	i	i	-238%*	74%*	-42%*	53%*	61%*	i
Cc1ccc(C)c(NC(=O)C2CCCN(c3cnccn3)C2)c1 (stereo not given)	i	i	i	i	i	x	x	x	x	x	x
O=[N+]([O-])c1ccc(OCCCCN2CCc3ccccc3C2)cc1	i	-8.4*	i	i	i	x	x	x	x	i	i	TRPC4 spec 2=44%*;TRPC4 spec=i;HEK293 MPD ctr 2-1=i;HEK293 MPD ctr-1=i
O=C(COc1ccccc1)NC1CCCCC1	i	i	i	i	i	x	x	x	x	x	x
CCOC(=O)C1CCN(c2nc3ccccc3nc2C(C#N)C(=O)OC(C)COC)CC1 (stereo not given)	i	i	i	i	i	x	x	x	x	x	x
CCOC(=O)c1ccc(NC(=O)c2nc[nH]c2C(=O)N[C@@H](CC(C)C)C(=O)OCc2ccccc2)cc1	i	i	i	i	i	x	x	x	x	x	x
Cc1cc(C)c2nc(Cl)c(C3NC(=O)c4ccccc4N3)cc2c1 (stereo not given)	i	i	i	i	i	x	x	x	x	x	x
CCOc1ccc(S(=O)(=O)N(CC(=O)N/N=C/c2ccc(-c3ccc([N+](=O)[O-])cc3)o2)c2ccccc2)cc1	i	-5.1*	i	i	i	i	i	i	i	i	x
COc1ccccc1C(CNC(=O)C(C)(C)Oc1ccc(Cl)cc1)N1CCCC1 (stereo not given)	i	-5.7*	i	i	i	194%*	i	33%*	42%*	52%*	x
N#Cc1cc2c(=O)n3ccccc3nc2n(CCCN2CCOCC2)c1=O	i	-12*	i	i	i	-285%*	85%*	-48%*	49%*	56%*	i
CCOC(=O)c1cnc2ccc(OCC)cc2c1N1CCN(C)CC1	i	-5.5*	i	i	i	-110%*	i	-18%*	43%*	i	i
O=C1Nc2ccccc2/C1=N\N=C\C1=C(N2CCOCC2)C(=C\c2ccccc2)/CC1	i	-9.5*	i	i	i	x	x	x	x	90%*	i	TRPC4 spec 2=33%*;TRPC4 spec=-29%*;HEK293 MPD ctr 2-1=-22%*;HEK293 MPD ctr-1=-326%*
O=S(=O)(NC1CCSc2ccccc21)c1ccc(Cl)nc1 (stereo not given)	i	-6.2*	i	i	i	i	i	i	i	i	i
O=C(N/N=C/c1cccc([N+](=O)[O-])c1)c1cc[n+](CCO)cc1	i	-5.7*	i	i	i	-88%*	i	-22%*	i	i	i
COC(=O)c1nc(N)sc1-c1ccc(Cl)c(Cl)c1	i	i	i	i	i	x	x	x	x	x	x
O=C(CSc1nnc(-c2ccccc2O)o1)N1CCCCC1	i	i	i	i	i	x	x	x	x	x	x
C=CCn1c(SCC(=O)c2cc(C)n(CC3CCCO3)c2C)nnc1-c1ccccc1 (stereo not given)	16*	i	i	i	i	110%*	i	26%*	i	x	82%*
CC[n+]1c(/C=C/Nc2ccccc2)sc2ccccc21	i	-8.5*	i	i	i	x	x	x	x	i	i	TRPC4 spec 2=76%*;TRPC4 spec=-20%*;HEK293 MPD ctr 2-1=i;HEK293 MPD ctr-1=-361%*

Assay outcomes as filed in PubChem.
